Experimental data: ChEMBL document CHEMBL1125615, “A highly specific aldose reductase inhibitor, ethyl 1-benzyl-3-hydroxy-2(5H)-oxopyrrole-4-carboxylate, and its congeners” (J Med Chem, 1991)
Values joined by “and” are separate entries in the source; they are usually repeats but may differ in a detail not shown here. Equal values may be shown once.

Legend:
[1] = target: T1, Aldo-keto reductase family 1 member A1 (Sus scrofa, UniProt P50578); experiment: (§1) Selectivity ratio measured as the IC50 ratio of aldehyde/aldose reductase values
T1 sequence (P50578 whole entry): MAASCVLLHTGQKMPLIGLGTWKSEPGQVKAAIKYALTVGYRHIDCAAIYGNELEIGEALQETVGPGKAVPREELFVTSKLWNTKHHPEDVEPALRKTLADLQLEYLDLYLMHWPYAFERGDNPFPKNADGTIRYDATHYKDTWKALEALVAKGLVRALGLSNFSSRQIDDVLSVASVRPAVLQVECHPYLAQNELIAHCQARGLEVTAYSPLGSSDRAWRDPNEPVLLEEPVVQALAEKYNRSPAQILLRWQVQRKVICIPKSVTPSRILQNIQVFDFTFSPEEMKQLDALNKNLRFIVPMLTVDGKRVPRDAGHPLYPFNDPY

[2] = target: T2, Aldo-keto reductase family 1 member B1 (Homo sapiens, UniProt P15121); experiment: In vitro inhibition of human placental aldose reductase.
In short: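 Human placental aldose reductase, partly purified (placentae homogenized in 0.1 M K phosphate pH 7.0 with 5 mM 2-mercaptoethanol, spun 33000g, peak fractions pooled). Assay in 50 mM K phosphate pH 7.1 with 0.4 M ammonium sulfate, 0.067 mM NADPH, 1.0 mM DL-glyceraldehyde; enzyme set to 4 milliunits; NADPH oxidation at 340 nm, 25 °C, 10 min. IC50 by log linear regression.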

[3] = target: T3, Aldo-keto reductase family 1 member B1 (Rattus norvegicus, UniProt P07943); experiment: (§2) Inhibitory activity measured against rat lens aldose reductase using 3-pyridinecarboxaldehyde as substrate
[4] = Inhibitory activity measured against pig kidney aldehyde reductase using 3-pyridinecarboxaldehyde as substrate
In short: (§3)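 Purified rat lens aldose reductase and homogeneous pig kidney aldehyde reductase, assayed in 50 mM K phosphate pH 7.0 with 0.1 mM NADPH and 5 mM 3-pyridinecarboxaldehyde; substrate-started, NADPH loss at 340 nm over 12 min, 25 °C. IC50 by log linear regression; selectivity = aldehyde IC50 / aldose IC50.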

[5] = target: T2, Aldo-keto reductase family 1 member B1; experiment: Inhibitory activity measured in vitro against human placental aldose reductase at a concentration of 10e-5 M
Rattus norvegicus [6] = organism: Rattus norvegicus; experiment: Percent inhibition of sorbitol accumulation in rat lens was measured; format: functional, Lens of camera-type eye
In short: (§4)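 Streptozotocin 85 mg/kg i.v. at 0 h to induce diabetes in rats; compound 100 mg/kg orally at 4, 7 and 24 h; killed at 27 h. Sorbitol in sciatic nerve or lens compared with untreated diabetic rats, n = 6 per group; Student's t test.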

Rattus norvegicus [7] = organism: Rattus norvegicus; experiment: Percent inhibition of sorbitol accumulation in rat sciatic nerve was measured; format: functional; in short: as §4
[8] = target: T4, Aldo-keto reductase family 1 member A1 (Sus scrofa) (UniProt P50578); experiment: Inhibitory activity measured against pig kidney aldehyde reductase using 3-pyridinecarboxaldehyde as substrate at 2e-4; details: concentration not given here
T4 sequence (whole entry): T1 sequence (P50578 whole entry)
In short: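 Pig kidney aldehyde reductase, purified to homogeneity, was tested at 2 × 10^-4 M inhibitor in 50 mM potassium phosphate pH 7.0 with 0.1 mM NADPH and 5 mM 3-pyridinecarboxaldehyde. The reaction was started with substrate, and NADPH loss was read at 340 nm for 12 min at 25 °C. The value is percent inhibition.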

[9] = as §2; in short: as §3
[10] = target: T3, Aldo-keto reductase family 1 member B1; experiment: Inhibition of rat lens aldose reductase was measured
[11] = Physicochemical property was determined; format: ADME
[12] = as §1
In short: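 Ratio of the pig kidney aldehyde reductase IC50 to the rat lens aldose reductase IC50. Both purified enzymes were assayed in 50 mM potassium phosphate pH 7.0 with 0.1 mM NADPH and 5 mM 3-pyridinecarboxaldehyde, started with substrate, reading NADPH loss at 340 nm for 12 min at 25 °C. IC50s came from log-linear regression.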

[13] = Physicochemical property was determined; b=could not be measured; format: ADME

Q: Which IC50 [1] does the source give for `CC(/C=C1\SC(=S)N(CC(=O)O)C1=O)=C\c1ccccc1` here?
A: 1500 nM

Q: Which IC50 [2] does the source give for `CCOC(=O)C1=C(O)C(=O)N([C@H](C)c2ccccc2)C1` here?
A: 840 nM

Q: For `CCOC(=O)C1=C(O)C(=O)N([C@@H](C)c2ccccc2)C1`, which IC50 [2] is on record?
A: 1200 nM

Q: Which IC50 [3] does the source give for `CCCC(CCC)C(=O)O` [VALPROATE SODIUM] here?
A: 380000 nM

Q: And the IC50 [1]?
A: 89000 nM

Q: And the Selectivity ratio [4]?
A: 0.2

Q: For `CCOC(=O)C1=C(O)C(=O)N(C2CCCCC2)C1`, which inhibition [5] is on record?
A: 22%

Q: For `CCOC(=O)C1=C(O)C(=O)N(Cc2ccccn2)C1`, which IC50 [2] is on record?
A: 440 nM

Q: For `CCOC(=O)C1=C(O)C(=O)N(CC2CCCCC2)C1`, which inhibition [5] is on record?
A: 64%

Q: Which inhibition [5] does the source give for `CC(C)(C)OC(=O)C1=C(O)C(=O)N(Cc2cccs2)C1` here?
A: 9%

Q: What about the Inhibition (Rattus norvegicus [6]) of the same molecule?
A: 36%

Q: And the Inhibition (Rattus norvegicus [7])?
A: 37%

Q: For `CCOC(=O)C1=C(O)C(=O)N(Cc2ccc(Cl)c(Cl)c2)C1`, which IC50 [2] is on record?
A: 240 nM

Q: For `CCOC(=O)C1=C(O)C(=O)N(Cc2ccncc2)C1`, which IC50 [2] is on record?
A: 200 nM

Q: What about the inhibition [8] of the same molecule?
A: 9%

Q: And the Inhibition (Rattus norvegicus [7])?
A: 28%

Q: What about the Selectivity ratio [9] of the same molecule?
A: > 1800

Q: And the IC50 [10]?
A: 110 nM

Q: For `CCOC(=O)C1=C(O)C(=O)N(Cc2ccccc2Cl)C1`, which IC50 [2] is on record?
A: 2300 nM

Q: Which IC50 [2] does the source give for `CCOC(=O)C1=C(O)C(=O)N(Cc2ccc(OC)cc2)C1` here?
A: 410 nM

Q: With `CCOC(=O)C1=C(O)C(=O)N(c2ccccc2)C1` as the molecule, how does the inhibition [5] read?
A: 28%

Q: For `CSC1CN(Cc2ccccc2)C(=O)C1=O` (configuration not stated), which pKa [11] is on record?
A: 7.3

Q: For `CCOC(=O)C1=C(O)C(=O)N(Cc2ccc(Br)cc2)C1`, which IC50 [2] is on record?
A: 500 nM

Q: Which IC50 [2] does the source give for `CCOC(=O)C1=C(O)C(=O)N(CCc2ccccc2)C1` here?
A: 2500 nM

Q: For `O=C(O)Cc1nn(Cc2ccc(Br)cc2F)c(=O)c2ccccc12` [PONALRESTAT], which IC50 [3] is on record?
A: 28 nM

Q: And the IC50 [1]?
A: 2000 nM

Q: What about the Selectivity ratio [4] of the same molecule?
A: 71.4

Q: What does the source list for `O=C1NC(=O)C2(N1)c1ccccc1-c1ccc(F)cc12` (configuration not stated) [ALCONIL]?
A: IC50 [3]: 300 nM; IC50 [1]: 27 nM; Selectivity ratio [4]: 0.1

Q: Which IC50 [2] does the source give for `CCOC(=O)C1=C(O)C(=O)N(Cc2ccc(Cl)cc2)C1` here?
A: 310 nM

Q: Which IC50 [3] does the source give for `CCOC(=O)C1C(=O)C(=O)NC12CCOc1ccc(F)cc12` (configuration not stated) here?
A: 910 nM

Q: What about the inhibition [8] of the same molecule?
A: 11%

Q: What about the Selectivity ratio [12] of the same molecule?
A: > 200

Q: For `CCOC(=O)C1=C(O)C(=O)N(C2c3ccccc3-c3ccccc32)C1`, which IC50 [2] is on record?
A: 300 nM

Q: With `CCOC(=O)C1=C(O)C(=O)N(Cc2cccc3ccccc23)C1` as the molecule, how does the IC50 [2] read?
A: 2300 nM

Q: For `COc1ccc2c(C(=S)N(C)CC(=O)O)cccc2c1C(F)(F)F` [TOLRESTAT], which IC50 [3] is on record?
A: 29 nM

Q: Which pKa [11] does the source give for `CS(=O)(=O)C1CN(Cc2ccccc2)C(=O)C1=O` (configuration not stated) here?
A: 5.1

Q: For `CCCOC(=O)C1=C(O)C(=O)N(Cc2ccccc2)C1`, which IC50 [2] is on record?
A: 1900 nM

Q: For `CC1(S(=O)(=O)O)CC(=O)c2ccccc2C1=O` (configuration not stated) [MENADIONE SULFUROUS ACID], which IC50 [3] is on record?
A: 82000 nM

Q: What about the IC50 [1] of the same molecule?
A: 490000 nM

Q: And the Selectivity ratio [4]?
A: 6

Q: With `O=C1CCN(Cc2ccccc2)C1=O` as the molecule, how does the pKa [13] read?
A: Could not be measured

Q: Which pKa [11] does the source give for `CC1CN(Cc2ccccc2)C(=O)C1=O` (configuration not stated) here?
A: 10.6

Q: For `CC(C)(C)OC(=O)C1=C(O)C(=O)N(Cc2ccccc2)C1`, which inhibition [5] is on record?
A: 27%

Q: For `CCOC(=O)C1=C(O)C(=O)N(Cc2cccs2)C1`, which IC50 [2] is on record?
A: 380 nM

Q: For `CCOC(=O)C1=C(O)C(=O)N(c2cccc3ccccc23)C1`, which inhibition [5] is on record?
A: 36%

Q: For `CCOC(=O)C1=C(O)C(=O)N(Cc2ccccc2)C1`, which IC50 [2] is on record?
A: 260 nM

Q: And the inhibition [8]?
A: 2%

Q: What about the Inhibition (Rattus norvegicus [7]) of the same molecule?
A: 51% and 42%

Q: For `CCOC(=O)C1=C(O)C(=O)N(Cc2ccco2)C1`, which IC50 [2] is on record?
A: 3300 nM

Q: For `COC(=O)C1=C(O)C(=O)N(Cc2ccccc2)C1`, which IC50 [2] is on record?
A: 2600 nM
